Converted amounts (≈) assume the structure as drawn.
Legend:
[1] = Clearance in rat liver microsomes; format: ADME, microsome
Procedure, shortened: (§1)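 Hepatic clearance predicted from human or rat liver microsome incubations.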

[2] = Clearance in human liver microsomes; format: ADME, microsome; procedure, shortened: as §1
[3] = Kinetic solubility of the compound; format: physicochemical; conditions: read-out: Kinetic_solubility
[4] = target: Transient receptor potential cation channel subfamily A member 1 (Homo sapiens, UniProt O75762); assay: Inhibition of human TRPA1 expressed in HEK293 cells assessed as inhibition of cinnamaldehyde-induced Ca2+ influx preincubated for 20 mins followed by cinnamaldehyde induction by FLIPR assay; format: cell-based
[5] = Lipophilicity, log D of the compound at pH 7.4; conditions: buffer
[6] = Cmax in rat at 100 mg/kg, po; format: ADME, organism-based; set-up: dose 100 mg/kg, route oral; conditions: in vivo
Procedure, shortened: (§2)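 Rat oral dose of 30 or 100 mg/kg given as an amorphous suspension. Solid was dissolved in DMSO and precipitated into aqueous MCT, giving a final 15% DMSO/85% MCT. Plasma exposure measured over 0–24 h. The target multiple is unbound Cmax divided by the rat TRPA1 IC50.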

[7] = target: Transient receptor potential cation channel subfamily V member 1 (Homo sapiens, UniProt Q8NER1); assay: Inhibition of human TRPV1
[8] = target: Transient receptor potential cation channel subfamily M member 8 (Homo sapiens, UniProt Q7Z2W7); assay: Inhibition of human TRPM8
[9] = AUC (0 to 24 hrs) in rat at 30 mg/kg, po; format: ADME, organism-based; set-up: dose 30 mg/kg, time < 24 hr, route oral; conditions: in vivo; procedure, shortened: as §2
[10] = Ratio of unbound Cmax in rat at 100 mg/kg, po to IC50 for rat TRPA1; procedure, shortened: as §2
[11] = Cmax in rat at 1 mg/kg, po; format: ADME, organism-based; set-up: dose 1 mg/kg, route oral; conditions: in vivo
Procedure, shortened: (§3)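 Rat oral dose of 1 mg/kg in MCT vehicle (0.5% methylcellulose with 0.2% Tween 80 in water). Parent plasma exposure measured over 0–24 h. The target multiple is unbound Cmax divided by the rat TRPA1 IC50.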

[12] = Ratio of unbound Cmax in rat at 30 mg/kg, po to IC50 for rat TRPA1; procedure, shortened: as §2
[13] = Protein binding in rat plasma; format: ADME, cell-free; conditions: read-out: PPB (converted)
[14] = Ratio of unbound Cmax in rat at 1 mg/kg, po to IC50 for rat TRPA1; procedure, shortened: as §3
[15] = target: Transient receptor potential cation channel subfamily A member 1 (Rattus norvegicus, UniProt Q6RI86); assay: Inhibition of rat TRPA1 expressed in HEK293 cells assessed as inhibition of cinnamaldehyde-induced Ca2+ influx preincubated for 20 mins followed by cinnamaldehyde induction by FLIPR assay; format: cell-based
[16] = Cmax in rat at 30 mg/kg, po; format: ADME, organism-based; set-up: dose 30 mg/kg, route oral; conditions: in vivo; procedure, shortened: as §2
Rattus norvegicus [17] = assay: Half life in rat at 1 mg/kg, iv; format: ADME, organism-based; conditions: in vivo
[18] = Permeability across apical to basolateral side in MDCK cells; format: ADME, cell-based, Canis lupus familiaris; conditions: dog, read-out: permeability
[19] = Oral bioavailability in rat at 1 mg/kg; format: ADME, organism-based; conditions: in vivo
Rattus norvegicus [20] = assay: Volume of distribution at steady state in rat at 1 mg/kg, iv; format: ADME, organism-based; conditions: in vivo
[21] = AUC (0 to 24 hrs) in rat at 100 mg/kg, po; format: ADME, organism-based; set-up: dose 100 mg/kg, time < 24 hr, route oral; conditions: in vivo; procedure, shortened: as §2
hERG (KCNH2) = hERG (KCNH2) (Homo sapiens, UniProt Q12809); assay: Inhibition of human ERG at 10 uM by patch clamp assay relative to control
Procedure, shortened: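 hERG potassium channel inhibition measured by automated patch clamp at a single concentration of 10 μM.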

[22] = Protein binding in human plasma; format: ADME, cell-free; conditions: read-out: PPB (converted)
[23] = AUC (0 to 24 hrs) in rat at 1 mg/kg, po; format: ADME, organism-based; set-up: dose 1 mg/kg, time < 24 hr, route oral; conditions: in vivo; procedure, shortened: as §3

Transient receptor potential cation channel subfamily A member 1 (Homo sapiens, UniProt O75762), sequence (O75762 whole entry): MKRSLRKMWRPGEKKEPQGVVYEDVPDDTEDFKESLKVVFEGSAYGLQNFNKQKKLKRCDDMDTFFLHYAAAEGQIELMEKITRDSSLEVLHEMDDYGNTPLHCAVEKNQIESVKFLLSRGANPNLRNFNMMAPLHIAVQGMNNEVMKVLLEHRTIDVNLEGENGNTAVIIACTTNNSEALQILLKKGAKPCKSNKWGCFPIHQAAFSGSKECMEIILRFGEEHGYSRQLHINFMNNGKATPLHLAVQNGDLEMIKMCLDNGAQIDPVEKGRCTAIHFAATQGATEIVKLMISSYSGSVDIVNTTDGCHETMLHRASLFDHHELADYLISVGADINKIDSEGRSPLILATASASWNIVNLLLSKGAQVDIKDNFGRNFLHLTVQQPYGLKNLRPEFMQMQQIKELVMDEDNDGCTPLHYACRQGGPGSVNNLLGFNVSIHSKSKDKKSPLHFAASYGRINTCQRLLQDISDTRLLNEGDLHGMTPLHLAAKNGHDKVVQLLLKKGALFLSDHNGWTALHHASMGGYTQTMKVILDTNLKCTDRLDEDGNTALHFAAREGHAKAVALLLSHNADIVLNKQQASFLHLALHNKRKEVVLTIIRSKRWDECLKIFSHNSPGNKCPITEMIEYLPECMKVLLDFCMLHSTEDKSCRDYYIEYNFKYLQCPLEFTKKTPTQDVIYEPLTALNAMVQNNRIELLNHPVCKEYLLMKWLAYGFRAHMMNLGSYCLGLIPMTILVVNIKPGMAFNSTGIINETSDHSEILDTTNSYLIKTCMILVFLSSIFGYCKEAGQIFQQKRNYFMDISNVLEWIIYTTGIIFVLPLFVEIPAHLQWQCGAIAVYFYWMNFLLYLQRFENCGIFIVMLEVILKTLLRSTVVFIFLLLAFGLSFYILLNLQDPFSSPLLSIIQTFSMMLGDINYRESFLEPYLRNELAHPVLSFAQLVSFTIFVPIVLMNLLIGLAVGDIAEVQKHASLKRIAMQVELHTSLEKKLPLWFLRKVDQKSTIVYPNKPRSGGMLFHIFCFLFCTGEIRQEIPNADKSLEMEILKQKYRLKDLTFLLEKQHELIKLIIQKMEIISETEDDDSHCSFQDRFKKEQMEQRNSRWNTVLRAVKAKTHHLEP
hERG (KCNH2), sequence (Q12809 whole entry): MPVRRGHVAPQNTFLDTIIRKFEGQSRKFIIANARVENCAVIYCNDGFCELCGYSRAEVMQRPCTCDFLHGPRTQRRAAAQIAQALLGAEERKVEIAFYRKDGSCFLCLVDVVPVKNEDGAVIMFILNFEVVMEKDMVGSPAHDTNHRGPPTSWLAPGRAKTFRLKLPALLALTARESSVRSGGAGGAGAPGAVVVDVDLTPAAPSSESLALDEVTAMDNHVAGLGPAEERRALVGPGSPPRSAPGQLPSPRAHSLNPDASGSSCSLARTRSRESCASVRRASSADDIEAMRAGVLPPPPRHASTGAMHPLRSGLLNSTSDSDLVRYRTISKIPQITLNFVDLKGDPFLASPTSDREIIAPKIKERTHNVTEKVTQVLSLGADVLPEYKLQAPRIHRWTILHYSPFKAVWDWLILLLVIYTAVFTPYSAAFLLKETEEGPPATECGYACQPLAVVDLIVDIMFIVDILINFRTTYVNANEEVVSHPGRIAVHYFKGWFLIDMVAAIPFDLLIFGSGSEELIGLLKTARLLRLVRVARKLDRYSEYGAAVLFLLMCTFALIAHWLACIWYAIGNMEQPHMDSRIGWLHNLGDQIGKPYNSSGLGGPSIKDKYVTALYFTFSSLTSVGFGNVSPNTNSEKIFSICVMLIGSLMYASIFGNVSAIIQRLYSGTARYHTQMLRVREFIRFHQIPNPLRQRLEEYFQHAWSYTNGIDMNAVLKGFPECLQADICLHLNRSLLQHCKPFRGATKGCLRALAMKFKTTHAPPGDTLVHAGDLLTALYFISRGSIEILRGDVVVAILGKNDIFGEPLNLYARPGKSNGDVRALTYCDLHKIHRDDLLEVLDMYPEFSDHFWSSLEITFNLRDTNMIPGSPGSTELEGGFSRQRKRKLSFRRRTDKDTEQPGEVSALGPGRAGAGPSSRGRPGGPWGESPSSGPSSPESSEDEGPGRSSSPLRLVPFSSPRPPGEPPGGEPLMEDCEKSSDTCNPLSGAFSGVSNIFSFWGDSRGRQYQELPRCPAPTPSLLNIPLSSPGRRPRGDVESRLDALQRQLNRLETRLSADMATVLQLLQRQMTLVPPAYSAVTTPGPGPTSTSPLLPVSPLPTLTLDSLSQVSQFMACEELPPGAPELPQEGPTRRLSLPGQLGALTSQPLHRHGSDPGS
Transient receptor potential cation channel subfamily M member 8, sequence (Q7Z2W7 whole entry): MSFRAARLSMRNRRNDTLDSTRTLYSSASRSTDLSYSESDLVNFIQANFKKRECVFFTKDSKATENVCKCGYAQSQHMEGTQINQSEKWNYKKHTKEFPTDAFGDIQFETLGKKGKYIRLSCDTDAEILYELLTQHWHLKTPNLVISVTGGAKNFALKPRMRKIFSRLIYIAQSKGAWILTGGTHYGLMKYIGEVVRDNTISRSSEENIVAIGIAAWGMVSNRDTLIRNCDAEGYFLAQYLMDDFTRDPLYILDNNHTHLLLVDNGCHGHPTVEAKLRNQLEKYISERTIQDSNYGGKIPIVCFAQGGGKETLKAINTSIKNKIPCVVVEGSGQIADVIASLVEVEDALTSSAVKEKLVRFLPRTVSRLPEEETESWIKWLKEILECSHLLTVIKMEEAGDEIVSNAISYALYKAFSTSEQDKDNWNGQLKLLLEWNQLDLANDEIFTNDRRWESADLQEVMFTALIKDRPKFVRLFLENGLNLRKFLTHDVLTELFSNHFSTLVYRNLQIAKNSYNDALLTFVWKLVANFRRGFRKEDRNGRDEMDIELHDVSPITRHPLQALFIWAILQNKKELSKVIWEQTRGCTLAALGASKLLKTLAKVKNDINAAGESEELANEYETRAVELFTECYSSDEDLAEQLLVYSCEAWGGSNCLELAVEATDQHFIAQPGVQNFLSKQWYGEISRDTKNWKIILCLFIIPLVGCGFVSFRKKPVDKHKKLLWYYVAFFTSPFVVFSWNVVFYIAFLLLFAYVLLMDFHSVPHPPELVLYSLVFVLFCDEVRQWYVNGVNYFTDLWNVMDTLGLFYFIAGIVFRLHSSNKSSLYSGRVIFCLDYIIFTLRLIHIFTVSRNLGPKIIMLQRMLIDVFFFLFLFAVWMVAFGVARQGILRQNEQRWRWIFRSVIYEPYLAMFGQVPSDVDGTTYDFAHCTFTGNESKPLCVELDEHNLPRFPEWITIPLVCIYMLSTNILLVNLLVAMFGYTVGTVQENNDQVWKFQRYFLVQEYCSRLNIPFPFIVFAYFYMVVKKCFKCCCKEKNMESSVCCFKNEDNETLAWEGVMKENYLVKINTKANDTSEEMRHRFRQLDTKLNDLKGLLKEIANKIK
Transient receptor potential cation channel subfamily A member 1 (Rattus norvegicus, UniProt Q6RI86), sequence (Q6RI86 whole entry): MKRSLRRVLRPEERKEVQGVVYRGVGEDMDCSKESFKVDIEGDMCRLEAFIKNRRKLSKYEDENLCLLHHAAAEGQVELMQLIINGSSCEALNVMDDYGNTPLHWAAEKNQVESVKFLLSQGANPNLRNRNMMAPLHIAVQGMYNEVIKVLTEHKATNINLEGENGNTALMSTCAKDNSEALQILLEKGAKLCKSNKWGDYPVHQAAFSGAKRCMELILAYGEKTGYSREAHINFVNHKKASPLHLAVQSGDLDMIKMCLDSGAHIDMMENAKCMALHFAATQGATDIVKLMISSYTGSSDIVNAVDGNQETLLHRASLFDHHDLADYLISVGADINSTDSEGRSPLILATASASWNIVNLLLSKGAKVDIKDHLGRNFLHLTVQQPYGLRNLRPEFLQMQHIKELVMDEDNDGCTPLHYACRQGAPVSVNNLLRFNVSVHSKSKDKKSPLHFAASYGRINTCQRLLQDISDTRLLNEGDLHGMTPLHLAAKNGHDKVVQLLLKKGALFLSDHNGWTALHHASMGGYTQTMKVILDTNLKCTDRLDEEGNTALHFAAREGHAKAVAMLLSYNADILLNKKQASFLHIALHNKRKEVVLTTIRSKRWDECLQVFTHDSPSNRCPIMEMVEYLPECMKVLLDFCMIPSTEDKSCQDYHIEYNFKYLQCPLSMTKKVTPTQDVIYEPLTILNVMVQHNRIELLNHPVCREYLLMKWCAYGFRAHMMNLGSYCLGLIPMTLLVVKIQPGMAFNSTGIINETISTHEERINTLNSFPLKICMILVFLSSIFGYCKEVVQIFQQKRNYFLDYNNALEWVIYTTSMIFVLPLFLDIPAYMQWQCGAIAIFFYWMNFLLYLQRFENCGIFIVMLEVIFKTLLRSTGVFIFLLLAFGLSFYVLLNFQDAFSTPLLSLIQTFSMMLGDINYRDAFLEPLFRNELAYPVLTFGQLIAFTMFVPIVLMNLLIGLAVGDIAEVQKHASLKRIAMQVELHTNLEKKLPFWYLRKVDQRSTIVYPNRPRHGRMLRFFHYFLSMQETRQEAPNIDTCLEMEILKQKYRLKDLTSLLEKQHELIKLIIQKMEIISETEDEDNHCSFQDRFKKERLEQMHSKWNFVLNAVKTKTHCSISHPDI

| Structure (SMILES) | CLhep predicted [1] [mL/min/kg] | CLhep predicted [2] [mL/min/kg] | solubility kinetic [3] [µM] | IC50 [4] [nM] | logD [5] | further results |
| --- | --- | --- | --- | --- | --- | --- |
| C[C@H]1[C@H](F)C[C@@H](C(=O)NCc2cc(-c3cnc(C(F)(F)F)nc3)c(F)cn2)N1S(=O)(=O)c1ccc(F)cc1 | 18 | 13 | 84 (≈ 47 µg/mL) | 33 | 2.6 |  |
| O=C(NCc1cc(-c2ccc(C(F)(F)F)nc2)ncn1)[C@@H]1C[C@H](F)CN1S(=O)(=O)c1ccc(F)cc1 | 40 | 7 |  | 4400 | 1.8 |  |
| C[C@H]1[C@H](F)C[C@@H](C(=O)NCc2cc(-c3cnc(C(F)(F)F)nc3)ncc2C#N)N1S(=O)(=O)c1ccc(F)cc1 | 16 | 9 | 14 (≈ 7.93 µg/mL) | 10 |  |  |
| C[C@H]1[C@H](F)C[C@@H](C(=O)NCc2cc(-c3cnc(C(F)(F)F)nc3)nc(C3CC3)n2)N1S(=O)(=O)c1ccc(F)cc1 | 22 | 10 | < 1 | 5 | 3.8 |  |
| O=C(NCc1cc(-c2ccc(C(F)(F)F)nc2)ncn1)[C@@H]1CCN1S(=O)(=O)c1ccc(F)cc1 | 27 | 10 |  | 1500 | 2.4 |  |
| O=C(NCc1cc(-c2ccc(C(F)(F)F)nc2)ncn1)[C@@H]1CCCCN1S(=O)(=O)c1ccc(F)cc1 | 46 | 18 |  | 2300 | 3.4 |  |
| C[C@H]1[C@H](F)C[C@@H](C(=O)NCc2cc(-c3cnc(C(F)(F)F)nc3)ncc2Cl)N1S(=O)(=O)c1ccc(F)cc1 | 20 | 11 | < 1 | 5 |  |  |
| C[C@H]1[C@H](F)C[C@@H](C(=O)NCc2cc(-c3cnc(C(F)(F)F)nc3)ccn2)N1S(=O)(=O)c1ccc(F)cc1 | 18 | 16 | 132 (≈ 71.5 µg/mL) |  | 3.3 |  |
| O=C(NCc1cc(-c2ccc(C(F)(F)F)nc2)ncn1)[C@@H]1CCCN1S(=O)(=O)c1ccc(F)cc1 | 43 | 16 |  | 154 | 2.7 |  |
| C[C@H]1[C@H](F)C[C@@H](C(=O)NCc2ccnc(-c3cnc(C(F)(F)F)nc3)c2)N1S(=O)(=O)c1ccc(F)cc1 | 25 | 12 | < 1 |  | 3 |  |
| C[C@H]1[C@H](F)C[C@@H](C(=O)NCc2cc(-c3cnc(C(F)(F)F)nc3)c(Cl)cn2)N1S(=O)(=O)c1ccc(F)cc1 | 21 | 15 | 8 (≈ 4.61 µg/mL) | 13 | 2.5 |  |
| O=C(NCc1cc(-c2ccc(C(F)(F)F)nc2)ncn1)[C@@H]1C[C@@H](F)CN1S(=O)(=O)c1ccc(F)cc1 | 10 | 5 |  | 1200 | 2.4 |  |
| C[C@H]1[C@H](F)C[C@@H](C(=O)NCc2c(F)cnc(-c3cnc(C(F)(F)F)nc3)c2F)N1S(=O)(=O)c1ccc(F)cc1 | 36 | 14 | 8 (≈ 4.62 µg/mL) | 328 | 2.5 |  |
| C[C@H]1[C@H](F)C[C@@H](C(=O)NCc2cc(-c3cnc(C(F)(F)F)cn3)ncn2)N1S(=O)(=O)c1ccc(F)cc1 | 18 | 14 | 18 (≈ 9.76 µg/mL) |  | 2.3 |  |
| C[C@H]1[C@H](F)C[C@@H](C(=O)NCc2cc(-c3cnc(C(F)(F)F)nc3)c(C#N)cn2)N1S(=O)(=O)c1ccc(F)cc1 | 25 | 17 | 123 (≈ 69.7 µg/mL) | 96 | 2.3 |  |
| C[C@H]1CC[C@@H](C(=O)NCc2cc(-c3ccc(C(F)(F)F)nc3)ncn2)N1S(=O)(=O)c1ccc(F)cc1 | 47 | 19 |  | 13 | 2.9 |  |
| C[C@H]1[C@H](F)C[C@@H](C(=O)NCc2cc(-c3cnc(C(F)(F)F)nc3)ncc2F)N1S(=O)(=O)c1ccc(F)cc1 | 17 | 10 | < 1 | 8 | 2.6 | Cmax [6]: 2510 nM; IC50 [7]: > 20 µM; IC50 [8]: > 20 µM; AUC(0-t) at 24 h [9]: 32.8 µM·h; Ratio [10]: 1.95; Cmax [11]: 30 nM; Ratio [12]: 1.81; fraction unbound [13]: 0.028; Ratio [14]: 0.02; IC50 [15]: 36 nM; Cmax [16]: 2330 nM; t1/2 (Rattus norvegicus [17]): 7.5 h; Papp A→B [18]: 11.2 ×10⁻⁶ cm/s; bioavailability [19]: 12%; Vdss (Rattus norvegicus [20]): 7.5 L/kg; AUC(0-t) at 24 h [21]: 39.6 µM·h; inhibition at 10 µM (hERG (KCNH2)): 14.3%; fraction unbound [22]: 0.02; AUC(0-t) at 24 h [23]: 0.56 µM·h |
| C[C@H]1[C@H](F)C[C@@H](C(=O)NCc2cc(-c3ccc(C(F)(F)F)nc3)ncn2)N1S(=O)(=O)c1ccc(F)cc1 | 19 | 10 | 2 (≈ 1.08 µg/mL) | 179 | 2.7 |  |
| C[C@H]1[C@H](F)C[C@@H](C(=O)NCc2cc(-c3cnc(C(F)(F)F)nc3)ncn2)N1S(=O)(=O)c1ccc(F)cc1 | 18 | 11 | 53 (≈ 28.8 µg/mL) | 64 | 2.5 |  |
| C[C@@H]1CC[C@@H](C(=O)NCc2cc(-c3ccc(C(F)(F)F)nc3)ncn2)N1S(=O)(=O)c1ccc(F)cc1 | 30 | 19 |  | 239 | 4.3 |  |
